The list is not random: actives were taken first. Their share in the collection is about 3.4%.
TMEM16A inh: TMEM16A chloride channel inhibitors, primary screen, cell-based, HTS; actives 1.2% (n = 310,000); HEK293 TMEM16A/YFP iodide influx fluorescence, ionomycin; normalized B-score (activity score, 25-100; higher = stronger inhibition) at 10 µM;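 active = ratio plate-corrected score three or more library SD toward inhibition, starting fluorescence score within five deviations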;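 note: score derived from kinetic fluorescence span divided by baseline fluorescence per well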
Target sequence (Q8BHY3 whole entry, looked up): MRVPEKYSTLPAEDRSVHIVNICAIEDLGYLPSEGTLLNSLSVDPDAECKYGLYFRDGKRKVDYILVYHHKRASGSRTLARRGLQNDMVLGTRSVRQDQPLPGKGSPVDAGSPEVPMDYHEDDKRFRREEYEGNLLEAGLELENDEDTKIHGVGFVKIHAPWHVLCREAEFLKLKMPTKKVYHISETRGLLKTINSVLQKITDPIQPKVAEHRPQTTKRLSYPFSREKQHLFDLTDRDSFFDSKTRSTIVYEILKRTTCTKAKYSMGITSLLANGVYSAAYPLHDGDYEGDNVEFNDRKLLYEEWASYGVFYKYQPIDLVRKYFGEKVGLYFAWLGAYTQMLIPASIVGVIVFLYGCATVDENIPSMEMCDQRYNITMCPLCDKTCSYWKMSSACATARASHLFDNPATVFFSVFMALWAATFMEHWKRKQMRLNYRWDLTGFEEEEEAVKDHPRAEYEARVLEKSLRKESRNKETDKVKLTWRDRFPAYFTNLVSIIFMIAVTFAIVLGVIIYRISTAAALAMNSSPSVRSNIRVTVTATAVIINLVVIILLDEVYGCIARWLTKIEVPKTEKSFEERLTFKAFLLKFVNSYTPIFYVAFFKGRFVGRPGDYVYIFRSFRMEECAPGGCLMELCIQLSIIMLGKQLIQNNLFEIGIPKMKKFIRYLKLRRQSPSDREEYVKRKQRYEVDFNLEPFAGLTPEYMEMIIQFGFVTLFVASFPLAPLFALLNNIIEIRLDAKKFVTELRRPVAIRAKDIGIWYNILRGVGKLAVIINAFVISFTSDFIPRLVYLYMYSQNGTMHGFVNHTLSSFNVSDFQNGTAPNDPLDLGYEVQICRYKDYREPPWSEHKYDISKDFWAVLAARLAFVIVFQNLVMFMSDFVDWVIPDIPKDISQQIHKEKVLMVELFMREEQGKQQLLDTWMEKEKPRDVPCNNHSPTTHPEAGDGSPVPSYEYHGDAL
IMP-1 inh-1: IMP-1 metallo-beta-lactamase inhibitors, primary screen, biochemical, epi-absorbance readout, Pseudomonas aeruginosa enzyme. actives 0.45% (n = 290,000). inhibition, % at 5.6 µM. purified IMP-1, nitrocefin hydrolysis, epi-absorbance fluorescence. metallo-beta-lactamase IMP-1 (Pseudomonas aeruginosa);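 active = inhibition above the mean plus 3 SD of all compounds in the same screening run, cut at about 4.5% in these data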;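 note: 0% = IMP-1 with DMSO and 100% = DMSO wells lacking enzyme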
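System: purified recombinant IMP-1 beta-lactamase. Medium: Zinc- and detergent-supplemented HEPES buffer, pH 7.1. Compound: one 5.6 µM dose […]. Schedule: 15 min preincubation plus 25 min reaction at 25 °C. Technique: Epi-absorbance fluorescence, 480 nm excitation, 530 nm emission.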
ANO1 activ: TMEM16A chloride channel activators or potentiators, primary screen, cell-based, HTS | Anoctamin-1 (Mus musculus), Q8BHY3 | HEK293 TMEM16A/YFP-H148Q/I152L, iodide quench fluorescence; stronger effect = lower value | B-score at 10 µM | actives 0.3% (n = 340,000) | AID 623877, 2012;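 active = fluorescence-ratio B-score plate-corrected deviation score at least 3 library SD below zero, with starting fluorescence score within 5 deviations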;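 note: channel opened by trigger with iodide after compound preincubation; score built on the fluorescence ratio of max minus min over baseline; more negative score means more quench and so TMEM16A activation or potentiation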
VIM-2 inhibitor: VIM-2 metallo-beta-lactamase inhibitors, primary screen, biochemical, epi-absorbance readout, Pseudomonas aeruginosa enzyme. purified VIM-2, nitrocefin hydrolysis, epi-absorbance fluorescence. inhibition, % at 5.6 µM. actives 0.89% (n = 290,000);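 active = inhibition above the mean of all tested compounds plus 3 SD, cutoff set per screening run, cut at about 7.5% in these data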;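 note: red hydrolysis product quenches plate fluorescence so inhibitors raise well fluorescence; 0% = enzyme with DMSO and 100% = DMSO without enzyme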
CHT allo act: CHT positive allosteric modulators, primary screen, cell-based, membrane potential dye, choline EC20 | High affinity choline transporter 1 (Homo sapiens), Q9GZV3 | CHT-expressing cells; stronger effect = higher value; LV-AA mutant CHT in HEK293 cells | B-score at 10 µM | actives 0.49% (n = 310,000) | AID 488977, 2010;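 active = initial fluorescence not abnormally high and integrated response B-score, plate-corrected, over 3 SD above library mean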
CHT block: inhibitors of human choline transporter CHT; CHT-expressing cells, membrane potential dye, choline response; stronger effect = lower value; B-score at 10 µM; AID 488975, 2010; actives 0.86% (n = 310,000);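 active = B-score over 3 SD under the library average, and starting fluorescence ratio not unusually high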;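 note: choline stimulus applied at its EC90 after an EC20 pre-addition; B-score computed on integrated fluorescence ratio after choline addition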
IMP-1 inh-2: IMP-1 metallo-beta-lactamase inhibitors, confirmation, selectivity assay for selective VIM-2 inhibitor project, biochemical, epi-absorbance readout, triplicate. inhibition, % at 5.6 µM. 1,300 tested, under 10 active. shares compounds with VIM-2 inhibitor. purified IMP-1, nitrocefin hydrolysis, epi-absorbance fluorescence; call rule not given here;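 note: 0% = enzyme with vehicle and 100% = vehicle without enzyme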
VIM-2 FRET inh: VIM-2 inhibitors in FRET format, confirmation, artefact control for selective VIM-2 inhibitor project, biochemical, epi-absorbance artifact exclusion. AID 1857, 2009. shares compounds with VIM-2 inhibitor. inhibition, % at 5.6 µM. purified VIM-2, CCF2 FRET substrate hydrolysis. actives 23% (n = 1,300);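 active = inhibition above the mean of all tested compounds plus 3 SD, cut at about 19% in these data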;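 note: 0% = VIM-2 plus DMSO and 100% = no enzyme wells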
TEM-1 counter: TEM-1 serine beta-lactamase inhibitors, counter-screen for VIM-2 inhibitor project, biochemical, epi-absorbance, HTS; shares compounds with VIM-2 inhibitor; Purified TEM-1, nitrocefin hydrolysis, epi-absorbance fluorescence; inhibition, % at 5.6 µM; actives 3% (n = 1,300);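 active = inhibition above that campaign's mean inhibition plus 3 SD, cut at about 0.46% in these data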;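 note: 0% = TEM-1 with DMSO and 100% = TEM-1 with 100 µM potassium clavulanate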
VIM-2 inh conf: VIM-2 metallo-beta-lactamase inhibitors, confirmation, biochemical, epi-absorbance, hits shared with IMP-1 screen | shares compounds with VIM-2 inhibitor | actives 96% (n = 1,300) | purified VIM-2, nitrocefin hydrolysis | inhibition, % at 5.6 µM;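 active = inhibition of the VIM-2 beta-lactamase enzyme above about 11% from the earlier first-round screen, limit read from the data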;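 note: 0% = VIM-2 with DMSO and 100% = buffer wells without enzyme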
Numbers without * were called inactive; i = inactive; . = no result shown.

SMILES	TMEM16A inh	IMP-1 inh-1	ANO1 activ	VIM-2 inhibitor	CHT allo act	CHT block	IMP-1 inh-2	VIM-2 FRET inh	TEM-1 counter	VIM-2 inh conf
CC(=O)N1CCOc2ccc(S(=O)(=O)N3CCC(C(=O)NCc4ccc(F)cc4)CC3)cc21	i	-2	i	-2	i	i	.	.	.	.
Oc1ccc(/C=N/Nc2ccc(Cl)nn2)c(O)c1O	i	-3	i	-3	i	i	.	.	.	.
Cc1cccc(Nc2nc(NCCCN3CCOCC3)nc(N)c2[N+](=O)[O-])c1	i	-2	i	14*	i	i	-4	0	-10	37*
Cc1cc(C)c2oc(=O)cc(CN3CCCCC3)c2c1	i	-1	i	1	i	i	.	.	.	.
CCOC(=O)c1cnc2ccc(OC)cc2c1Nc1ccc(N2CCN(C)CC2)cc1	i	-2	i	76*	i	i	-2	1	-7	85*
CN(C)CCCNc1c2c(nc3cc(-c4cccc(F)c4)nn13)CCC2	i	1	i	13*	i	i	0	-5	-5	27*
Cc1ccc(NC(=O)CSc2nc3sc(C)cc3c(=O)n2C)cc1	i	-4	i	-1	i	i	.	.	.	.
COc1ccc2[nH]c3c(c2c1)CCNC3(C)CCc1ccc(Cl)nc1 (stereo unspecified)	i	-4	i	-3	i	i	.	.	.	.
C=CCn1c(=O)n2ncnc2c2c3c(sc21)CCCC3	i	-1	i	15*	i	i	-3	5	-6	39*
CCCn1c(C(C)C)n[nH]c1=S	i	-3	i	26*	i	i	-4	54*	-7	35*
O=C(c1ccc(Br)o1)N1CCN(c2ccc3nnc(-c4ccccc4)n3n2)CC1	i	-2	i	16*	i	i	-3	-2	-2	24*
CCOc1ccc(NC(=O)CN(C)C(=O)c2ccccc2-n2cnnn2)cc1OCC	i	.	i	.	i	i	.	.	.	.
CCC(Oc1ccccc1)C(=O)Nc1ccccc1N1CCCCC1 (stereo unspecified)	i	-2	i	-3	i	i	.	.	.	.
Cc1cccc(-n2c(C)n[nH]c2=S)c1C	i	-3	i	12*	i	i	-4	40*	-6	24*
O=[N+]([O-])c1cc(-c2ccc(/C=N/n3cnnc3)o2)ccc1Cl	i	0	i	44*	6.5*	i	-3	5	-5	58*
CCOC(=O)C1CCN(c2nc(-c3ccccc3)nc3c2oc2ccccc23)CC1	i	-3	i	-1	i	i	.	.	.	.
C[C@H]1C(=O)N(C)CCN1Cc1cn(C)nc1-c1ccc(Oc2ccccc2)cc1	i	-3	i	-2	i	i	.	.	.	.
CCOC(=O)CC/C(C)=N\N=C1\SC(CC(=O)O)C(=O)N1c1ccccc1 (stereo unspecified)	i	-3	i	-2	i	i	.	.	.	.
Cc1cc(C)c(CSc2ncc(-c3ccc([N+](=O)[O-])cc3)[nH]2)c(C)c1	i	0	i	1	i	i	.	.	.	.
Cc1cc(C)cc(NC(=O)[C@@H](NC(=O)c2ccco2)C(C)C)c1	i	-2	i	-4	i	i	.	.	.	.
O=C(CSc1nnc(NC(=O)c2cc(Br)ccc2Cl)s1)NCC1CCCO1 (stereo unspecified)	i	-3	i	25*	i	i	-3	48*	-5	33*
CCN1CCN(Cc2c(O)ccc3c2O/C(=C\c2ccccc2)C3=O)CC1	i	-1	i	30*	i	i	-1	3	-7	44*
COc1ccc(N(CC(O)CN2CCOCC2)S(=O)(=O)c2ccc(C)cc2)cc1 (stereo unspecified)	i	-1	i	0	i	i	.	.	.	.
Cc1cc(C)c2nc3nc(C)c(C)cc3c(N)c2c1	.	-4	i	18*	.	.	-3	-13	-4	29*
CN(C)S(=O)(=O)c1cccc(NC(=S)N/N=C/C2CC=CCC2)c1 (stereo unspecified)	i	-4	i	71*	i	i	-3	83*	-6	76*
SMILES	TMEM16A inh	IMP-1 inh-1	ANO1 activ	VIM-2 inhibitor	CHT allo act	CHT block	IMP-1 inh-2	VIM-2 FRET inh	TEM-1 counter	VIM-2 inh conf
COc1cccc(NC(=O)C2CCN(C(=O)NC3CCCCC3)CC2)c1	i	-2	i	-2	i	i	.	.	.	.
Cc1nc(-c2ccccn2)nc(SCC(=O)c2ccc(F)cc2)c1Cl	i	-6	i	50*	i	i	-5	-24	-6	67*
O=C(CSc1nnc(NC(=O)c2ccccc2F)s1)NCc1ccc(F)cc1	i	-1	i	38*	i	i	-3	61*	-6	44*
CN(C)S(=O)(=O)c1cccc(NC(=S)NC2CCCCC2)c1	i	-1	i	-2	i	i	.	.	.	.
COc1ccc(Oc2nc(-c3ccccn3)ncc2OC)cc1	i	-5	i	16*	i	i	-4	-24	-5	25*
CN1CCN(c2nnc(-c3ccc(F)cc3)c3ccccc23)CC1	i	-1	i	31*	i	i	-1	6	-3	42*
CCN(CC)S(=O)(=O)c1ccc(N2CCOCC2)c(NS(=O)(=O)c2ccc(C)cc2)c1	i	-3	i	-3	i	i	.	.	.	.
O=C(C[n+]1cn(C(F)F)c2ccccc21)c1ccc(Br)cc1	i	-1	i	-2	i	i	.	.	.	.
